Measured values: PMC9868102 (Cell chemical biology, 2023)
Entries after “also recorded” stand apart in the source; their conditions may differ.

Columns and labels:
wild-type MEFs = assay: Labeling of wild-type MEFs by TG2 activity probes; assay type: cell-based, mouse; conditions: for labeling/staining pattern: 1 μM HB230 (3 h) with 10 μM TRX, 5BP at 100 μM
Outline: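 MEFs were grown in DMEM and seeded on glass-bottom plates for 3 days. TG2-knockout controls were E14.5 MEFs immortalised with SV40 large T. Media were replaced, then probe was added with recombinant human TRX for the whole 3 h treatment. Cells were washed in HBSS, fixed in 2% PFA for 10 min at RT, and stained with DAPI. Imaging was confocal with a 63x oil objective; probe was read on the 647 nm channel.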

human TG2 [1] = target: T1, human TG2 (Homo sapiens, UniProt P21980); conditions: nucleophilic substrate; cited from earlier work
T1 sequence (P21980 1-687): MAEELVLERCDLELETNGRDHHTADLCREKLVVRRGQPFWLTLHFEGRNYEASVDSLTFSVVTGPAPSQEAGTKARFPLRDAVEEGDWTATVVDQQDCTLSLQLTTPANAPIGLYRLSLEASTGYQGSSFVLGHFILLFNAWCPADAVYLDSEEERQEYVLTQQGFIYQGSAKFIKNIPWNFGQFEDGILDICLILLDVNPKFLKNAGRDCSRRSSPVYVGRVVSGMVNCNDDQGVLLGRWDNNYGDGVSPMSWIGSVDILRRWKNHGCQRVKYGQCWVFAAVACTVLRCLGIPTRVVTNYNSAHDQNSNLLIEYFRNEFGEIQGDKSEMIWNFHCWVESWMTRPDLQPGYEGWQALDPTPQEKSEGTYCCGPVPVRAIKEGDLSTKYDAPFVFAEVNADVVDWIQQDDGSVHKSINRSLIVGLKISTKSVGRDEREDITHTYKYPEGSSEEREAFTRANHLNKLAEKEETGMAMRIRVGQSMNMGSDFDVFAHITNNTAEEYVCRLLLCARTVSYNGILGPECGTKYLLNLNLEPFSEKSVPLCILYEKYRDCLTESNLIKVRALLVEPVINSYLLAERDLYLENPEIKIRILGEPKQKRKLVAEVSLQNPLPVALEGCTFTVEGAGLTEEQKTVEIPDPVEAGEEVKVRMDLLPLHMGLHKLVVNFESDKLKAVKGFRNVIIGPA

[2] = tested on: clathrin mediated endocytosis / LRP-1 in NRK cells; assay: Inhibition of clathrin/LRP-1 mediated endocytosis of 33mer and α2M in NRK cells; assay type: cell-based, rat; conditions: for inhibition of large endocytic puncta (33mer + α2M): 12.5 mM MβCD, 20 μM Dyno-4a, 25 μM Pitstop
Outline: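 Clathrin-endocytosis inhibitors used on NRK cells: MβCD 12.5 mM, Dyno-4a 20 μM, Pitstop 25 μM; Pitstop added 30 min before the other treatments. Then labelled α2M and Cy5-33mer for 1.5 h, HBSS washes, 2% PFA fix, DAPI, confocal for large double-labelled puncta.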

[3] = tested on: 9022 cells (HLA-DQ2 homozygous B-cell line); assay: Cell surface presentation by HLA-DQ2 expressing 9022 B cells; assay type: cell-based, human; conditions: 20 min prior to α2M and 33mer
Outline: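 EBV-immortalised HLA-DQ2-homozygous B cells in RPMI with 10% FBS and 1% PenStrep, pelleted, resuspended and left 20 min at 37 °C to adhere on poly-L-lysine-coated glass. Cy5-33mer, α2M and 100 nM recombinant human TG2 (E. coli, His6) added for 2.5 h. Anti-HLA-DQ2 (1:50) then Alexa 488 secondary, each 20 min on ice, fixed, DAPI, confocal. Cells with surface HLA-DQ2/Cy5 overlay scored; 2-4 frames of 3-6 replicates.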

NRK cells = assay: Endocytosis of fluorescent α2M in NRK cells with TG2 inhibitors or substrates; assay type: cell-based, rat
Outline: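 Rat NRK cells kept in DMEM, split 1:4 to 1:10 every 2-4 days, and imaged as adherent cultures. Small-molecule inhibitors go on 30 min ahead of other additions. Recombinant α2M is purified from culture supernatant by zinc-affinity chromatography and then SEC. After 1.5 h, cells are washed 3× in HBSS, fixed in 2% PFA/PBS for 10 min at RT, DAPI-stained, and imaged by confocal microscopy under low light.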

human TG2 [4] = target: T1, human TG2; conditions: oxidant; without active site occupancy; cited from earlier work
[5] = target: T2, TG2 derivative lacking the C-terminal β-barrel domain (Homo sapiens, UniProt P21980); assay: Kinetics of truncated TG2 lacking the C-terminal β-barrel domain; assay type: biochemical; conditions: pH 7.2, 25 °C, triplicate
T2 sequence (P21980 1-586): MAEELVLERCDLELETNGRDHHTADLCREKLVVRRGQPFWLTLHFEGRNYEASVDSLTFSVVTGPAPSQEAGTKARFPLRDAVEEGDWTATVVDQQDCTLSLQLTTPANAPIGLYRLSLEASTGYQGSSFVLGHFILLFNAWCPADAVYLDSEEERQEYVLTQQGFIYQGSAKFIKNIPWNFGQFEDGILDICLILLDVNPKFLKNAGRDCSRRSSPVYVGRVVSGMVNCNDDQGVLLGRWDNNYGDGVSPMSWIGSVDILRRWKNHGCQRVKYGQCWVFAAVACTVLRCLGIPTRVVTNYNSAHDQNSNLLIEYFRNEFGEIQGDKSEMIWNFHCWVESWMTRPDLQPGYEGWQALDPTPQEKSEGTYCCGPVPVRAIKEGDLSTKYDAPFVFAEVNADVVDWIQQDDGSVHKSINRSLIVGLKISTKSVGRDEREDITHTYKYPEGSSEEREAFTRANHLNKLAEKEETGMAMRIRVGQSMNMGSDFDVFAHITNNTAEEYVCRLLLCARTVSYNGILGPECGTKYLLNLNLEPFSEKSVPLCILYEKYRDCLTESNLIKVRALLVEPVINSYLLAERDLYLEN
Outline: (§1)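 Truncated human TG2 constructs with N-terminal His tags (residues 1-586 lacking β2; residues 1-460 lacking β1 and β2) were expressed in Rosetta2 E. coli and purified by Ni, anion exchange and SEC. The assay was GDH-coupled: 200 mM MOPS pH 7.2, 5 mM CaCl2, 10 mM α-ketoglutarate, 18 U/mL GDH, 0.5 mM NADH and Ac-PQLPF-NH2. Reduced enzyme was at 1 μM final, ± Expi293F-expressed human α2M. NADH loss was read at 340 nm for 60 min at 25 °C. Rates came from linear slopes; triplicate.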

[6] = target: T3, TG2 derivative harboring the N-terminal and catalytic domains but lacking both β-barrel domains (Homo sapiens, UniProt P21980); assay: Kinetics of truncated TG2 lacking both β-barrel domains; assay type: biochemical; conditions: pH 7.2, 25 °C, triplicate
T3 sequence (P21980 1-460): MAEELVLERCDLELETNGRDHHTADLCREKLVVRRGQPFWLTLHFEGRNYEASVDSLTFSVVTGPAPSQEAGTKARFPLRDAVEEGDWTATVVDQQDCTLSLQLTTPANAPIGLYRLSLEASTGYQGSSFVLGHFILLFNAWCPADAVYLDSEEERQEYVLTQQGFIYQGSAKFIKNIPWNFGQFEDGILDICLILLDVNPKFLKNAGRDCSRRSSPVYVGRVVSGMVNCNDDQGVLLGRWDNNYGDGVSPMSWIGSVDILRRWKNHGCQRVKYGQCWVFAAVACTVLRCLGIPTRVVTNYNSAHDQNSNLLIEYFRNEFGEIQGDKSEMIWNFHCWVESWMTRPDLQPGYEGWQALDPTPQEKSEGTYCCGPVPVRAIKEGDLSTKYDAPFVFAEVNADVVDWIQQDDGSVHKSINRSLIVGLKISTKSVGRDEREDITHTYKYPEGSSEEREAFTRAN
Outline: as §1

human TG2 [7] = target: T1, human TG2; assay: TG2 steady-state kinetics of substrates, wild-type TG2 ± α2M and vs pH; assay type: biochemical; conditions: for kcat: 200 mM MOPS pH 7.2, 5 mM CaCl2, 25 °C, 1 μM TG2, triplicate
Outline: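 His6-tagged human TG2 from E. coli BL21(DE3) was purified by Ni-NTA and anion exchange, reduced, and desalted into PBS. It was assayed at 1 μM final, ± recombinant human α2M (Expi293F-expressed), with GDH/α-ketoglutarate/NADH coupling in 200 mM MOPS pH 7.2 with 5 mM CaCl2. Substrate was Ac-PQLPF-NH2 unless otherwise specified. Absorbance at 340 nm was followed for 60 min at 25 °C. Steady-state rates came from linear progress-curve slopes; triplicate.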

NCCCCCNC(=O)CCCC[C@@H]1SC[C@@H]2NC(=O)N[C@@H]21 [5-BP, 5-biotinamidopentylamine]
labeling/staining pattern (wild-type MEFs): label bound to extracellular matrix proteins (e.g., fibronectin) in a predictably fibrous pattern
labeling/staining pattern (wild-type MEFs; listed as 5BP): fibrous incorporation pattern
TG2 substrate activity in words (human TG2 [1]): relatively weak nucleophilic substrate

O=C(N/N=C/c1cc(O)c(O)cc1O)c1cc2ccccc2cc1O [Dyno-4a]
inhibition of large endocytic puncta (33mer + α2M) [2]: strong inhibition of α2M and peptide colocalization as large endocytic puncta; also recorded: abrogate the appearance of large puncta

O=C1NC(=NS(=O)(=O)c2cccc3ccccc23)S/C1=C\c1ccc(Br)cc1 [Pitstop-2]
effect of Pitstop on cell surface 33mer [3]: dose-dependent reduction of cell-surface 33mer labeling
inhibition of large endocytic puncta (33mer + α2M) [2]: strong inhibition of α2M and peptide colocalization as large endocytic puncta
inhibition of large endocytic puncta (33mer + α2M) ([2]; listed as Pitstop): abrogate the appearance of large puncta

NCCSSCCN [cystamine, reference compound]
effect on α2M internalization (large puncta) (NRK cells; fluorescent α2M 100 μg/mL, CK805 10 μM, cystamine 100 μM): unable to promote rapid internalization of fluorescent α2M; also recorded: do not yield the larger puncta at saturating concentrations
TG2 inactivation mechanism in words (human TG2 [4]): inactivates TG2 by promoting C370-C371 disulfide bond formation

AC-PQLPF-NH2
kcat ([5]; absence of α2M): 0.15 ± 0.017 s⁻¹
kcat ([5]; presence of α2M): 0.13 ± 0.017 s⁻¹
kcat ([6]; absence of α2M): 0.12 ± 0.0033 s⁻¹
kcat ([6]; presence of α2M): 0.12 ± 0.005 s⁻¹
kcat (human TG2 [7]; absence of α2M): 0.583 ± 0.017 s⁻¹
kcat (human TG2 [7]; presence of α2M): 0.483 ± 0.017 s⁻¹

TG2: recombinant human transglutaminase 2
pH-dependence of TG2 catalytic activity (human TG2 [7]; deamidation of Ac-PQLPF-NH2, pH 4.2-7.2, steady-state, triplicates): preserved upon acidification until at least pH 5

fibronectin
endocytosis of fibronectin / effect on α2M puncta (NRK cells; 100 μg/mL fluorescent α2M, increasing exogenous fibronectin): dose-dependence increase in the abundance of large but not small puncta; also recorded: endocytosis of extracellular fibronectin via this pathway

methyl-β-cyclodextrin [MβCD]
inhibition of large endocytic puncta (33mer + α2M) [2]: strong inhibition of α2M and peptide colocalization as large endocytic puncta; also recorded: abrogate the appearance of large puncta

B1: TRX: recombinant human thioredoxin (protein, UniProt P10599 2-105, looked up)
Thioredoxin: VKQIESKTAFQEALDAAGDKLVVVDFSATWCGPCKMIKPFFHSLSEKYSNVIFLEVDVDDCQDVASECEVKCMPTFQFFKKGQKVGEFSGANKEKLEATINELV
dependence of probe labeling on TRX (wild-type MEFs; TRX added for duration of HB230 treatment): strongly dependent

B2: RAP: potent endogenous antagonist of α2M binding to LRP-1, receptor associated protein (protein, UniProt P30533 35-357, looked up)
Alpha-2-macroglobulin …: YSREKNQPKPSPKRESGEEFRMEKLNQLWEKAQRLHLPPVRLAELHADLKIQERDELAWKKLKLDGLDEDGEKEARLIRNLNVILAKYGLDGKKDARQVTSNSLSGTQEDGLDDPRLEKLWHKAKTSGKFSGEELDKLWREFLHHKEKVHEYNVLLETLSRTEEIHENVISPSDLSDIKGSVLHSRHTELKEKLRSINQGLDRLRRVSHQGYSTEAEFEEPRVIDLWDLAQSANLTDKELEAFREELKHFEAKIEKHNHYQKQLEIAHEKLRHAESVGDGERVSRSREKHALLEGRTKELGYTVKKHLQDLSGRISRARHNEL
inhibition of large 33mer-containing puncta by LRP-1 antagonist ([2]; RAP prior to Cy5-33mer and α2M): inhibits the formation of large 33mer-containing puncta; also recorded: fully ablated the formation of large puncta
